These results are taken from ChEMBL document CHEMBL1122415, “Folate antagonists. 20. Synthesis and antitumor and antimalarial properties of trimetrexate and related 6-[(phenylamino)methyl]-2,4-quinazolinediamines” (1983).

Assay [1] deals with Plasmodium berghei. Briefly: Antimalarial effect against trophozoite-induced Plasmodium berghei in mice (Mus musculus) at 20 mg/kg subcutaneous dose. It is filed as functional.
Assay [2] concerns Plasmodium berghei. Briefly: Antimalarial effect against trophozoite-induced Plasmodium berghei in mice (Mus musculus) at 320 mg/kg subcutaneous dose. Type of assay: functional.
The subject of assay [3] is Plasmodium berghei. Briefly: Antimalarial effect against trophozoite-induced Plasmodium berghei in mice (Mus musculus) at 40 mg/kg subcutaneous dose. It is filed as functional.
The test system of assay [4] is Mus musculus. Briefly: Antimalarial effect against trophozoite-induced Plasmodium berghei in mice (Mus musculus) after subcutaneous administration dose of 640 mg/kg. It is filed as functional.
In assay [5] the test system is Plasmodium berghei. Briefly: Antimalarial effect against trophozoite-induced Plasmodium berghei in mice (Mus musculus) after subcutaneous dose of 160 mg/kg. Type of assay: functional.
The subject of a further assay is L1210. Briefly: Molar concentration required to reduce the number of L1210 cells by 50% after incubation for 2 days. It is filed as functional, Mus musculus. The conditions noted are these: read-out: ID50 (the source's name). The method in brief:
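L1210 leukemia cells in tissue culture exposed to drug for 2 days. ID50 is the molar concentration that reduces L1210 cell number by 50%. Mithramycin is the reference drug.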

For assay [6], the species on record is Mus musculus. Briefly: Daily dose required for 90% parasitaemia in trophozoite induced Plasmodium berghei in 21 mice. Type of assay: functional. An outline of the steps: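 Oral suppressive test in mice against a normal drug-sensitive P. berghei strain. Drug given continuously in the diet for six consecutive days, with doses as free base equivalent. SD90 is the daily dose (mg/kg) giving 90% suppression of parasitemia versus control mice, estimated graphically on semilog paper.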

In assay [7] the test system is Mus musculus. Briefly: Antimalarial effect against trophozoite-induced Plasmodium berghei in mice (Mus musculus) after subcutaneous administration dose of 2.5 mg/kg. It is filed as functional.
Assay [8] has as its system Plasmodium berghei. Briefly: Antimalarial effect against trophozoite-induced Plasmodium berghei in mice (Mus musculus) at 5 mg/kg subcutaneous dose. It is filed as functional.
Assay [9] concerns Plasmodium berghei. Briefly: Antimalarial effect against trophozoite-induced Plasmodium berghei in mice (Mus musculus) after subcutaneous dose of 10 mg/kg. It is filed as functional.
Assay [10] relates to Plasmodium berghei. Briefly: Antimalarial effect against trophozoite-induced Plasmodium berghei in mice (Mus musculus) at 80 mg/kg subcutaneous dose. Type of assay: functional.
Assay [11] has as its system Mus musculus. Briefly: Antimalarial effect against trophozoite-induced Plasmodium berghei in mice (Mus musculus) after subcutaneous administration dose of 20 mg/kg; 2 survived after 60 days of postinfection. It is filed as functional.

“And” between values parts separate entries of the source, which are not always exact repeats. Equal entries are not always repeated.

As for `Nc1nc(N)c2cc(CN(C=O)c3ccc4cc(Cl)ccc4c3)ccc2n1`, the “Delta MST” value is 0.5 days and 0.3 days in the assay with Plasmodium berghei [1] (20 mg/kg); 13.9 days and 13.7 days and 10.7 days with Plasmodium berghei [2] (320 mg/kg); 1.5 days and 0.5 days in the assay on Plasmodium berghei [3] (40 mg/kg); 16.9 days in the assay on Mus musculus [4]; 10.9 days and 4.1 days with Plasmodium berghei [5] (160 mg/kg). For the same molecule, the IC50 was determined as 250 nM in the assay on L1210 (Mus musculus, L1210, 48 h) and 150 nM with L1210.
In the assay listed under Mus musculus [6], `CC(=O)O.Cc1c(CNc2ccc(Cl)cc2)ccc2nc(N)nc(N)c12` returned an SD90 of 0.088 mg/kg/day. Further, the “Delta MST” value with Mus musculus [7] is 0.7 days; in the assay with Plasmodium berghei [1] it was 20.9 days; in the assay on Plasmodium berghei [8] it was 8.7 days; with Plasmodium berghei [9] (10 mg/kg), 19.8 days and 25.9 days and 8.8 days. Also, the IC50 in the assay with L1210 (Mus musculus, L1210, 48 h) worked out at 1.9 nM.
Turning to `CC(=O)O.COc1cc(NCc2ccc3nc(N)nc(N)c3c2)cc(OC)c1OC.O`, the SD90 in the assay listed under Mus musculus [6] is 62 mg/kg/day. Also, the “Delta MST” value in the assay with Plasmodium berghei [1] is 0.7 days; with Plasmodium berghei [2], 7.9 days; in the assay on Plasmodium berghei [3] (40 mg/kg), 0.7 days and 0.3 days; in the assay with Plasmodium berghei [9], 0.3 days; with Plasmodium berghei [5] (160 mg/kg), 4.9 days and 4.5 days. In addition, the IC50 in the assay with L1210 (Mus musculus, L1210, 48 h) came to 57 nM; with L1210 it was 87 nM.
In turn, `CC(=O)O.Nc1nc(N)c2cc(CNc3ccc(Cl)cc3)ccc2n1.O.O` registered an SD90 in the assay filed under Mus musculus [6] of 1.9 mg/kg/day. The Delta MST was 5.1 days in the assay with Plasmodium berghei [1]; 6.9 days and 5.1 days in the assay on Plasmodium berghei [10] (80 mg/kg); 6.9 days in the assay on Plasmodium berghei [3]; 9.9 days with Plasmodium berghei [5]. Further, the IC50 was 27 nM in the assay with L1210 (Mus musculus, L1210, 48 h) and 35 nM in the assay on L1210.
For the molecule `CC(=O)O.Cc1c(CNc2ccc(Cl)c(Cl)c2)ccc2nc(N)nc(N)c12`, the SD90 in the assay listed under Mus musculus [6] came to 0.33 mg/kg/day. Besides, the “Delta MST” value with Mus musculus [7] (2.5 mg/kg) is 7.2 days and 4 days; in the assay on Plasmodium berghei [1], 15.9 days; in the assay on Mus musculus [11], 15.8 days; with Plasmodium berghei [3] it was 29.8 days; in the assay on Plasmodium berghei [8], 8.6 days. Moreover, the IC50 in the assay with L1210 (Mus musculus, L1210, 48 h) worked out at 8.4 nM; with L1210, 4.3 nM.
`CC(=O)O.Nc1nc(N)c2cc(CNc3cccc(Cl)c3)ccc2n1.O.O`: the SD90 in the assay filed under Mus musculus [6] amounted to 8.5 mg/kg/day. In addition, the “Delta MST” value is 0.7 days and 0.5 days in the assay with Plasmodium berghei [1] (20 mg/kg); 20.6 days and 16.4 days and 8.7 days in the assay on Plasmodium berghei [2] (320 mg/kg); 3.3 days with Plasmodium berghei [10]; 1.7 days in the assay with Plasmodium berghei [3]; 9.9 days with Mus musculus [4]; 0.3 days with Plasmodium berghei [9]. Besides, the IC50 with L1210 (Mus musculus, L1210, 48 h) was 46 nM; in the assay on L1210 it was 70 nM.
Take `CC(=O)O.Nc1nc(N)c2cc(CN(N=O)c3ccc(Cl)c4ccccc34)ccc2n1`: the “Delta MST” value is 0.7 days and 0.5 days in the assay with Plasmodium berghei [1] (20 mg/kg); 14.7 days and 14.9 days with Plasmodium berghei [2] (320 mg/kg); 5.7 days and 5.9 days in the assay with Plasmodium berghei [10] (80 mg/kg); 2.9 days and 2.7 days with Plasmodium berghei [3] (40 mg/kg); 0.3 days in the assay on Plasmodium berghei [9]; 12.9 days and 13.1 days with Plasmodium berghei [5] (160 mg/kg). The IC50 in the assay with L1210 (Mus musculus, L1210, 48 h) was found to be 130 nM; with L1210 it was 170 nM.
With `Nc1nc(N)c2cc(CN(C=O)c3ccc(Cl)c(C(F)(F)F)c3)ccc2n1`, the “Delta MST” value is 0.3 days in the assay with Plasmodium berghei [1]; 12.5 days and 12.3 days in the assay on Plasmodium berghei [2] (320 mg/kg); 1.5 days and 1.7 days with Plasmodium berghei [3] (40 mg/kg); 9.9 days with Mus musculus [4]; 0.3 days in the assay on Plasmodium berghei [9]; 7.5 days and 6.3 days with Plasmodium berghei [5] (160 mg/kg).
On to `Nc1nc(N)c2cc(N(Cc3ccc(Cl)c(Cl)c3)N=O)ccc2n1`, for which the “Delta MST” value with Mus musculus [11] was 20.9 days; in the assay on Plasmodium berghei [8], 2.9 days; with Plasmodium berghei [9] (10 mg/kg) it was 7.5 days and 9.9 days.
`CC(=O)N(Cc1ccc2nc(N)nc(N)c2c1)c1ccc(Cl)c(Cl)c1`: the SD90 in the assay filed under Mus musculus [6] is >15.1 mg/kg/day. Also, the “Delta MST” value in the assay with Plasmodium berghei [1] is 1.3 days; with Plasmodium berghei [10] (80 mg/kg), 8.3 days and 3.7 days and 4.1 days; with Plasmodium berghei [3], 3.7 days; with Plasmodium berghei [9], 0.9 days. The IC50 came out at 300 nM in the assay with L1210 (Mus musculus, L1210, 48 h) and 190 nM in the assay on L1210.
